Assay results published in ChEMBL document CHEMBL3286372, “Design, synthesis and structure-activity relationship of novel semi-synthetic flavonoids as antiproliferative agents” (2014).

Legend:
[1] = Growth inhibition of human UACC62 cells after 48 hrs by coulter counting analysis; assay type: functional; conditions: UACC-62, 48 h
Summary of the method: (§1)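 NCI five-dose screen, 0.01-100 µM, from DMSO stocks diluted in buffer saline (final DMSO <1%). Cells grown in RPMI 1640 + 10% FBS, seeded at 6×10^4 cells/ml, in duplicate wells. Exposure 48 h at 37 °C, 5% CO2. Cells diluted 10-fold in saline and counted by Coulter counter. GI50 derived from log concentration–percent growth inhibition curves. Controls carried matching PBS/saline/DMSO.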

[2] = system: COLO 205; assay: Growth inhibition of human COLO205 cells after 48 hrs by coulter counting analysis; assay type: functional; conditions: COLO 205, 48 h
Summary of the method: (§2)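 NCI five-dose screen at 0.01-100 µM, diluted from DMSO stocks in buffered saline (final DMSO <1%). Cells at 6×10^4 cells/ml in RPMI 1640 with 10% FBS, in duplicate wells, at 37 °C under 5% CO2 for 48 h. Cells diluted tenfold in saline and Coulter-counted. GI50, TGI and LC50 taken from log concentration-growth inhibition curves.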

[3] = system: A498; assay: Growth inhibition of human A498 cells after 48 hrs by coulter counting analysis; assay type: functional; conditions: A498, 48 h; summary of the method: as §2
[4] = system: T47D; assay: Growth inhibition of human T47D cells after 48 hrs by coulter counting analysis; assay type: functional
Summary of the method: (§3)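 Five-dose NCI-60 follow-up, 0.01–100 µM, made from DMSO stock in buffered saline (final DMSO <1%), in duplicate wells. Cells in RPMI 1640 with 10% FBS at 6×10^4 cells/ml, 37 °C, 5% CO2, 48 h. Cells diluted tenfold in saline, Coulter-counted and corrected for dilution. GI50, TGI and LC50 taken from log concentration–percent growth curves.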

[5] = system: SK-MEL-28; assay: Growth inhibition of human SK-MEL-28 cells after 48 hrs by coulter counting analysis; assay type: functional; conditions: SK-MEL-28, 48 h; summary of the method: as §3
[6] = system: HL-60(TB); assay: Growth inhibition of human HL-60(TB) cells after 48 hrs by coulter counting analysis; assay type: functional; conditions: HL-60, 48 h
Summary of the method: (§4)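 Five-dose screen (0.01-100 µM, DMSO-solubilized, under 1% DMSO final), cells in RPMI 1640 + 10% FBS at 6×10^4 cells/ml, duplicate wells, 37 °C, 5% CO2, 48 h. Cells then diluted tenfold in saline and counted by Coulter counter with dilution correction. Controls held buffer/saline/DMSO at matching dilutions. GI50 derived from log concentration-percent growth inhibition curves.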

[7] = system: RPMI-8226; assay: Growth inhibition of human RPMI8226 cells after 48 hrs by coulter counting analysis; assay type: functional; conditions: RPMI-8226, 48 h; summary of the method: as §3
[8] = system: CCRF-CEM; assay: Growth inhibition of human CCRF-CEM cells after 48 hrs by coulter counting analysis; assay type: functional; summary of the method: as §2
[9] = Growth inhibition of human OVCAR4 cells after 48 hrs by coulter counting analysis; assay type: functional; conditions: OVCAR-4, 48 h; summary of the method: as §3
[10] = system: NCI-H322M; assay: Growth inhibition of human NCI-H322M cells after 48 hrs by coulter counting analysis; assay type: functional; summary of the method: as §3
[11] = system: PC-3; assay: Growth inhibition of human PC3 cells after 48 hrs by coulter counting analysis; assay type: functional; conditions: PC-3, 48 h; summary of the method: as §3
[12] = system: MDA-MB-231; assay: Growth inhibition of human MDA-MB-231 cells after 48 hrs by coulter counting analysis; assay type: functional; conditions: MDA-MB-231, 48 h; summary of the method: as §2
[13] = Growth inhibition of human UO31 cells after 48 hrs by coulter counting analysis; assay type: functional; conditions: UO-31, 48 h; summary of the method: as §1
[14] = system: SNB-19; assay: Growth inhibition of human SNB19 cells after 48 hrs by coulter counting analysis; assay type: functional; conditions: SNB-19, 48 h; summary of the method: as §3
[15] = Growth inhibition of human Hs 578T cells after 48 hrs by coulter counting analysis; assay type: functional; summary of the method: as §2
[16] = target: Glycogen synthase kinase-3 beta (Homo sapiens) (UniProt P49841); assay: Inhibition of GSK-3beta (unknown origin) at 20 uM after 30 mins by scintillation counting analysis relative to control
Chain of Glycogen synthase kinase-3 beta (Homo sapiens) (P49841 whole entry, looked up): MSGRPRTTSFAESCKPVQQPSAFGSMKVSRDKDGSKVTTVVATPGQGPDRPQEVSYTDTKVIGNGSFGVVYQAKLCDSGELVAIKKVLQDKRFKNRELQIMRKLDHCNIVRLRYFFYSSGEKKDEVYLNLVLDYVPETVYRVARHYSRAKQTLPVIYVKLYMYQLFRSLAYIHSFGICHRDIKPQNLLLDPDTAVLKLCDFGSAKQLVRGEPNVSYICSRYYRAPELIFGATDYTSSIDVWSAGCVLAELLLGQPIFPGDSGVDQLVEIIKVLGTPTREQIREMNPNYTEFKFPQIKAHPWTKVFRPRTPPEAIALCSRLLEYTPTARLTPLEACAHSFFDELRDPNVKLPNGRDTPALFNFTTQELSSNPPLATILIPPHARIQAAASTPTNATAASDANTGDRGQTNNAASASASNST
Summary of the method: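 Recombinant kinases, cloned, expressed and purified in-house. Radiometric ³³P-ATP assay with kinase at ~10-50 nM final and 1-5 µg peptide or protein substrate. Compound at 20 µM final, in duplicate. Reaction started by adding ATP, run 30 min at ambient temperature, then spotted on P81 phosphocellulose. Plates washed in 1% phosphoric acid and counted by scintillation. No-substrate blank subtracted. Result is mean % activity change versus DMSO control.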

[17] = system: SF-268; assay: Growth inhibition of human SF268 cells after 48 hrs by coulter counting analysis; assay type: functional; conditions: SF-268, 48 h; summary of the method: as §3
[18] = system: SN12C; assay: Growth inhibition of human SN12C cells after 48 hrs by coulter counting analysis; assay type: functional; summary of the method: as §3
[19] = Growth inhibition of human LOXIMVI cells after 48 hrs by coulter counting analysis; assay type: functional; conditions: LOX IMVI; summary of the method: as §2
[20] = system: DU-145; assay: Growth inhibition of human DU145 cells after 48 hrs by coulter counting analysis; assay type: functional; conditions: DU-145, 48 h; summary of the method: as §2
[21] = Growth inhibition of human UACC257 cells after 48 hrs by coulter counting analysis; assay type: functional; conditions: UACC-257, 48 h; summary of the method: as §1
[22] = Growth inhibition of human NCI60 cells after 48 hrs by coulter counting analysis; assay type: functional; conditions: NCI60, 48 h; summary of the method: as §4
[23] = system: MDA-MB-468; assay: Growth inhibition of human MDA-MB-468 cells after 48 hrs by coulter counting analysis; assay type: functional; conditions: MDA-MB-468, 48 h; summary of the method: as §3
[24] = Growth inhibition of human EKVX cells after 48 hrs by coulter counting analysis; assay type: functional; summary of the method: as §2
[25] = system: TK-10; assay: Growth inhibition of human TK10 cells after 48 hrs by coulter counting analysis; assay type: functional; conditions: TK-10, 48 h; summary of the method: as §1
[26] = Growth inhibition of human UO31 cells at 10 uM after 48 hrs by sulforhodamine B assay relative to control; assay type: functional; conditions: UO-31, 48 h, read-out: GI
Summary of the method: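 NCI-60 primary single-dose screen at 10 µM with continuous 48 h exposure. Cell viability/growth read by sulforhodamine B protein staining. Reported as percent growth inhibition relative to untreated cells.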

[27] = system: CCRF-CEM; assay: Growth inhibition of human CCRF-CEM cells at 10 uM after 48 hrs by sulforhodamine B assay relative to control; assay type: functional; conditions: read-out: GI
Summary of the method: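 NCI-60 primary screen at a single dose of 10 µM with 48 h continuous exposure. Growth or viability read by sulforhodamine B protein staining and expressed as percent growth inhibition versus untreated cells.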

[28] = system: MDA-MB-468; assay: Growth inhibition of human MDA-MB-468 cells at 10 uM after 48 hrs by sulforhodamine B assay relative to control; assay type: functional; conditions: MDA-MB-468, 48 h, read-out: GI
Summary of the method: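 NCI-60 primary screen at a single 10 µM dose. Continuous 48 h exposure, with growth or viability estimated by sulforhodamine B protein staining. Reported as percent growth inhibition of treated cells relative to untreated growth.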

Row | SMILES | GI50 [1] [µM] | GI50 [2] [µM] | GI50 [3] [µM] | GI50 [4] [µM] | GI50 [5] [µM] | GI50 [7] [µM] | GI50 [8] [µM] | GI50 [9] [µM] | GI50 [10] [µM] | GI50 [11] [µM] | GI50 [12] [µM] | inhibition [16] [%] | GI50 [17] [µM] | GI50 [18] [µM] | GI50 [19] [µM] | GI50 [20] [µM] | GI50 [21] [µM] | LC50 [22] [µM] | TGI [22] [µM] | GI50 [23] [µM] | also measured
1 | COc1c2ccoc2c(/C=C/C=O)c2oc(-c3ccccc3)cc(=O)c12 | 5.45 | 27.7 | 7.44 | 2.14 | 2.73 | 2.24 | 1.85 | 3.2 | 9.69 | 3.23 | 4.1 | 58 | 4.23 | 2.71 | 1.48 | 10.7 | 11.5 | 87.1 | 35.5 | 7.02 | GI50 [6]: 2.33 µM; GI50 [13]: 3.63 µM; GI50 [14]: 12 µM; GI50 [15]: 7.2 µM
2 | C=CCc1c(O)c(C(=O)/C=C/c2ccc(Cl)cc2)c(OC)c2ccoc12 | 2.88 | 4.44 | 2.77 | 3.29 | 2.32 | 3.04 | 3.33 | 2.77 | 4.88 | 3.81 | 4.3 | 80 | 3.25 | 4.96 | 1.63 | 3.85 | 2.39 | 37.1 | 11 | 2.27 | GI50 [13]: 2.88 µM; GI50 [14]: 2.85 µM; GI50 [15]: 4.02 µM; GI50 [24]: 7.23 µM; GI50 [25]: 3.62 µM
3 | COc1c(C(=O)/C=C/c2ccc(Cl)cc2)c(O)c(Br)c2occc12 | 3.47 | 1.76 | 3.92 | 3.38 | 9.86 | 2.78 | 2.66 | 3.28 | 5.22 | 2.94 | 4.33 | 30 | 3.5 | 3.77 | 2.2 | 4.07 | 4.98 | 87.1 | 28.8 | 2.13 | GI50 [6]: 1.72 µM; GI50 [13]: 2.59 µM; GI50 [14]: 8.24 µM; GI50 [24]: 4.18 µM; GI50 [25]: 3.48 µM
4 | COc1ccc(-c2cc(=O)c3c(OC)c4ccoc4c(/C=C/C=O)c3o2)cc1 | 1.77 | 27.6 | 17.2 | 2.03 | 2.52 | 1.37 | 1.09 | 3.8 | 5.06 | 2.58 | 4.22 | 11 | 4.38 | 2.32 | 1.08 | 4.53 | 3.63 | 72.4 | 26.3 | 3.58 | GI50 [6]: 2.72 µM; GI50 [13]: 3.17 µM; GI50 [14]: 3.16 µM; GI50 [15]: 10.4 µM
5 | C=CCc1c(O)c(C(=O)/C=C/c2ccccc2)c(OC)c2ccoc12 | 2.74 | 5.96 | 1.74 | 4.11 | 2.49 | 1.88 | 2.75 | 2.89 | 3.19 | 3.68 | 3.11 | 38 | 2.8 | 3.79 | 1.56 | 4.92 | 2.56 | 41.7 | 11.2 | 3.07 | GI50 [13]: 2.89 µM; GI50 [14]: 2.85 µM; GI50 [15]: 3.9 µM; GI50 [24]: 6.13 µM; GI50 [25]: 4.96 µM
6 | COc1c2occc2c(OC)c2c(=O)c(CN3CCOCC3)c(/C=C/c3ccc(Cl)cc3)oc12 | 1.9 | 2.76 |  | 4.31 | 2.17 | 1.94 | 1.78 | 2.75 | 2.54 | 2.5 | 2.92 | 5 | 2.81 | 3.05 | 2.18 | 2.63 | 2.35 | 87.1 | 33.1 | 2.12 | GI50 [15]: 1.9 µM; GI50 [24]: 2.85 µM; GI50 [25]: 5.32 µM; inhibition of growth at 10 µM [26]: 61%; inhibition of growth at 10 µM [27]: 81%; inhibition of growth at 10 µM [28]: 86%
